Reference: ChEMBL document CHEMBL5126600, “Discovery of the First-in-Class G9a/GLP Covalent Inhibitors” (J Med Chem, 2022)

Columns and labels:
[1] = biological target: T1, Histone-lysine N-methyltransferase EHMT2 (Homo sapiens, UniProt Q96KQ7); experiment: Binding affinity to human G9a (913 to 1193 residues) assessed as dissociation constant measured after 1 hr by isothermal titration calorimetry method
T1 sequence (Q96KQ7 whole entry): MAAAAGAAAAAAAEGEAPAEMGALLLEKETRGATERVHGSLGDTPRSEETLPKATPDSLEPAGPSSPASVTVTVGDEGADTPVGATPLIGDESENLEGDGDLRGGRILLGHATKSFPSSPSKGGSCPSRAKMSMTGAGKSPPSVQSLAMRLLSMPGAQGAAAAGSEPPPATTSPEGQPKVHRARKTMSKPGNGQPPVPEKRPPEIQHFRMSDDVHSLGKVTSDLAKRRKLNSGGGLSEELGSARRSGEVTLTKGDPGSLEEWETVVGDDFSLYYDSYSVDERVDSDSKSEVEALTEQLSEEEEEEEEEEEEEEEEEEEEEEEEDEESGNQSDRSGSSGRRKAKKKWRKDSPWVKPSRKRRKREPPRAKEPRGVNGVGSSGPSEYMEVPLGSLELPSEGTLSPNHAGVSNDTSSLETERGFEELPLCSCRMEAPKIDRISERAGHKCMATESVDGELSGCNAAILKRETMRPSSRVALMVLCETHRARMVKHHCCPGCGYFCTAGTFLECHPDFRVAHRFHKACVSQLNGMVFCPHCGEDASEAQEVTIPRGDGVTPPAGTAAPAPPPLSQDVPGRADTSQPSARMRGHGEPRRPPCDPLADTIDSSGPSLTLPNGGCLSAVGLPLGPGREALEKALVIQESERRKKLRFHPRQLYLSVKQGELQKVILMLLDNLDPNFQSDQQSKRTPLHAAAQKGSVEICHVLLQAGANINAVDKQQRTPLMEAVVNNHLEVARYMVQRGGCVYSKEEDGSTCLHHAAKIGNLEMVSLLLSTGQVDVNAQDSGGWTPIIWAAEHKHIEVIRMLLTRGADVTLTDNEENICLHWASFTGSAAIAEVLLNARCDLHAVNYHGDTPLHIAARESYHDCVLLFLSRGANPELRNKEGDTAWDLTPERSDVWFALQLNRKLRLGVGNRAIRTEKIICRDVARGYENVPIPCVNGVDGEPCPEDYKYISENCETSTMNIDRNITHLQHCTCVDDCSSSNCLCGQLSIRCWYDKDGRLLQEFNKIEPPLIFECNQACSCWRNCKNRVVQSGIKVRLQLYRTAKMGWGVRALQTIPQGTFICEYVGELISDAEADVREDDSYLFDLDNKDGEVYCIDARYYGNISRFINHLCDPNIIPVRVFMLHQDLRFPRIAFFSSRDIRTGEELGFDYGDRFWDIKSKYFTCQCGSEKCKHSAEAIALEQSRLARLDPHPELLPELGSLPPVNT
Method in brief: (§1)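 ITC at 25 °C in 50 mM Tris-HCl pH 7.5, 150 mM NaCl, 1% DMSO; 500 μM compound in syringe titrated into 50 μM G9a or GLP catalytic domain in cell (initial 0.4 μL injection then 13 injections), stirring 750 rpm; run time about 50 min; single binding site fit; mean ± SD of two independent measurements.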

[2] = biological target: T2, Histone-lysine N-methyltransferase EHMT1 (Homo sapiens, UniProt Q9H9B1); experiment: Binding affinity to human GLP (982 to 1266 residues) assessed as dissociation constant measured after 1 hr by isothermal titration calorimetry method; method in brief: as §1
T2 sequence (Q9H9B1 whole entry): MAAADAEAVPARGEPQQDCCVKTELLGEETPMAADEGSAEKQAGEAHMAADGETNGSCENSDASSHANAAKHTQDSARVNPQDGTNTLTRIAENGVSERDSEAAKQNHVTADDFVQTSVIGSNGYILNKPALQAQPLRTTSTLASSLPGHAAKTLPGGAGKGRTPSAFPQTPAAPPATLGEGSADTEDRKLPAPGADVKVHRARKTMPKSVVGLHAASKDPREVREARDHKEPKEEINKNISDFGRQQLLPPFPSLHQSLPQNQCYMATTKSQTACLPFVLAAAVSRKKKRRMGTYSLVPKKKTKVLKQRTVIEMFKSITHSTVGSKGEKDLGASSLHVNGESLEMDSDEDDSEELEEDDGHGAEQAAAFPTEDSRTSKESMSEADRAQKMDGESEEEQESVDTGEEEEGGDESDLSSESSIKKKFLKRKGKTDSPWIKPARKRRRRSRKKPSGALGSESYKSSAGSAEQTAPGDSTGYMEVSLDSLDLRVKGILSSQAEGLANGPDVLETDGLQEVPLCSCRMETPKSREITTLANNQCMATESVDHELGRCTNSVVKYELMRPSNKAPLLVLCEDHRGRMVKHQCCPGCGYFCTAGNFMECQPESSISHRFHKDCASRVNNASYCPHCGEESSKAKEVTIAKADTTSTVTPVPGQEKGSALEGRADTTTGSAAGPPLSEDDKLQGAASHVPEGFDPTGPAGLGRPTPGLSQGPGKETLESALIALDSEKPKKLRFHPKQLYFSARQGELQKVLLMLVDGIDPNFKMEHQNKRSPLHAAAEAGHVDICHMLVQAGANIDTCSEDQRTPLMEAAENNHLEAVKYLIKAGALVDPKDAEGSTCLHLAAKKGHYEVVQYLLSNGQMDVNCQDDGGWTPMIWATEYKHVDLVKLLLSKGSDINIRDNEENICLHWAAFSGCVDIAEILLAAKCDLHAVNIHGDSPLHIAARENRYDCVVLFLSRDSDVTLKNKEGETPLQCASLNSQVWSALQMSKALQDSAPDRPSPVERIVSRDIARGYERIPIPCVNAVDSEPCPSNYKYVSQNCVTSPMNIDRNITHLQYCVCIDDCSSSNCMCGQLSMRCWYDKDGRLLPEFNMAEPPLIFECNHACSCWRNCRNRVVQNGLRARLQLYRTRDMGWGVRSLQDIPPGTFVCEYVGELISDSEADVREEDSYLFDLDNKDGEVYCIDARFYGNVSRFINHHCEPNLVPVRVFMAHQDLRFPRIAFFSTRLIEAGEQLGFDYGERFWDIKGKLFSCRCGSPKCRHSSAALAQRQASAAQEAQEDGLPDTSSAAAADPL

[3] = biological target: T1, Histone-lysine N-methyltransferase EHMT2; experiment: Inhibition of human G9a (913 to 1193 residues) using H3 peptide substrate preincubated for 5 mins followed by SAM addition measured after 10 mins by SAHH-coupled biochemical assay
[4] = biological target: T2, Histone-lysine N-methyltransferase EHMT1; experiment: Inhibition of human GLP (982 to 1266 residues) using H3 peptide substrate preincubated for 5 mins followed by SAM addition measured after 10 mins by SAHH-coupled biochemical assay
[5] = biological target: T3, Histone-lysine N-methyltransferase EHMT2 (Homo sapiens) (UniProt Q96KQ7); experiment: Inhibition of human G9a (913 to 1193 residues) assessed as covalent modification by measuring G9a adduct formation at 50 uM incubated for 1 hr by mass spectrometry relative to control
T3 sequence (whole entry): T1 sequence (Q96KQ7 whole entry)
Method in brief: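 Purified G9a or GLP catalytic domain (5 μM) in 50 mM Tris-HCl pH 7.5, 150 mM NaCl incubated with 50 μM compound or DMSO at room temperature (1 h, or 30 and 60 min in time course); intact mass by ESI LC/MS-TOF; adduct % = adduct/(protein + adduct) × 100.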

| Structure (SMILES) | Kd [1] | Kd [2] | IC50 [3] | IC50 [4] | inhibition [5] |
| --- | --- | --- | --- | --- | --- |
| CCC(=O)Nc1cc(NC2CCN(C(C)C)CC2)c2cc(OC)c(OCCCN3CCCC3)cc2n1 | 48 nM | 16 nM | 211 nM | 151 nM | – |
| C=CC(=O)Nc1nc(NC2CCN(C(C)C)CC2)c2cc(OC)c(OCCCN3CCCC3)cc2n1 | – | – | – | – | 40% |
